ChEMBL document CHEMBL4765251, “Efficient identification of novel anti-glioma lead compounds by machine learning models” (Eur J Med Chem, 2020)
Active and inactive are the calls of the source. No cut-off for these calls is given here.

Tests used:
C6 [1] = experiment: Antiproliferative activity against rat C6 cells assessed as cell growth inhibition preincubated with NAC for 1 hr prior to compound challenge and measured after 72 hrs by SRB assay; format: functional, cell-based
How it was run: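 C6 cells were pretreated with 2 mM N-acetylcysteine for 1 h, then exposed to compound for 72 h. Viability was measured by SRB assay relative to DMSO-treated controls. Auranofin served as the reference thiol-reactive control.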

[2] = Selectivity index, ratio of CC50 for Wistar rat astrocytes to EC50 for human U87MG cells
How it was run: (§1)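 Selectivity index is astrocyte CC50 divided by the glioma-line EC50, both from 72 h SRB assays. No index is given when astrocyte cytotoxicity could not be calculated at the highest concentration tested.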

[3] = Hematological toxicity in C57BL/6 mouse xenografted with C57BL/6 mouse GL261 cells assessed as WBC level in blood at 100 mg/kg, po or ip administered once daily for 10 days starting from 7 days post tumor cell inoculation and measured on day 17 (reference value: 8.6 +/- 1.6x10^3/uL); format: organism-based; conditions: in vivo, 240 h, dose 100 mg/kg/day, time 10 day
[4] = Hepatotoxicity in C57BL/6 mouse xenografted with C57BL/6 mouse GL261 cells assessed as serum ALT level at 100 mg/kg, po or ip administered once daily for 10 days starting from 7 days post tumor cell inoculation and measured on day 17 (reference value: 7.6 +/- 4.2 U/L); format: toxicity, organism-based; conditions: in vivo, 240 h, dose 100 mg/kg/day, time 10 day
[5] = Toxicity in C57BL/6 mouse xenografted with C57BL/6 mouse GL261 cells assessed as mortality at 100 mg/kg, po administered via gavage once daily for 10 days starting from 7 days post tumor cell inoculation; format: organism-based; conditions: in vivo, 240 h, dose 100 mg/kg/day, time 10 day
How it was run: (§2)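 Orthotopic model: 5x10^4 GL261 cells in 2 µL serum-free DMEM injected into the right hemisphere of 60-day-old male and female C57BL/6 mice (17-25 g) under ketamine/xylazine. Treatment began 7 days later, n=9 per group. Compound was given in 0.9% saline with 10% DMSO and 0.3% Tween-80, as 100 µL ip or 200 µL by gavage. Body weight change (final minus initial) and mortality were monitored.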

[6] = Hematological toxicity in C57BL/6 mouse xenografted with C57BL/6 mouse GL261 cells assessed as blood glucose level at 100 mg/kg, po or ip administered once daily for 10 days starting from 7 days post tumor cell inoculation and measured on day 17 (reference value: 108 +/- 13 mg/dl); format: organism-based; conditions: in vivo, 240 h, dose 100 mg/kg/day, time 10 day
[7] = Toxicity in C57BL/6 mouse xenografted with C57BL/6 mouse GL261 cells assessed as body weight at 100 mg/kg, po administered via gavage once daily for 10 days starting from 7 days post tumor cell inoculation; format: organism-based; conditions: in vivo, 240 h, dose 100 mg/kg/day, time 10 day; how it was run: as §2
U-251 = experiment: Antiproliferative activity against human U251MG cells assessed as cell growth inhibition measured after 72 hrs by SRB assay; format: functional, cell-based; conditions: U-251, 72 h
[8] = Selectivity index, ratio of CC50 for Wistar rat astrocytes to EC50 for human U-251 MG cells; how it was run: as §1
[9] = Cytotoxicity against Wistar rat astrocytes assessed as cell growth inhibition measured after 72 hrs by SRB assay; format: cell-based, Astrocyte
How it was run: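 Primary astrocytes taken from the cortex of 2-day-old Wistar rats by mechanical dissociation, grown on poly-L-lysine in high-glucose DMEM and treated at 90% confluence (12-15 days). Exposed to 0.1-100 µM for 72 h, then SRB assay with absorbance read at 510 nm against DMSO controls. Mean ± SD of three independent assays.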

U-87 MG = experiment: Antiproliferative activity against human U87MG cells assessed as cell growth inhibition measured after 72 hrs by SRB assay; format: functional, cell-based, U-87MG ATCC
How it was run: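 U87MG human glioma cells grown in DMEM with 10% FBS at 37 °C, used up to 30 passages and treated at 40-50% confluence. Exposed to 0.1-100 µM for 72 h, with DMSO at most 0.1% final. TCA-fixed, stained with SRB, dye solubilized in Tris pH 10.5, read at 510 nm, expressed as % of DMSO controls. Mean ± SD of three independent assays.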

[10] = Nephrotoxicity in C57BL/6 mouse xenografted with C57BL/6 mouse GL261 cells assessed as serum creatinine level at 100 mg/kg, po or ip administered once daily for 10 days starting from 7 days post tumor cell inoculation and measured on day 17 (reference value: 0.4 +/- 0.3 mg/dl); format: toxicity, organism-based; conditions: in vivo, 240 h, dose 100 mg/kg/day, time 10 day
Rattus norvegicus [11] = species on record: Rattus norvegicus; experiment: Inhibition of TrxR in rat liver assessed as reduction in TNB formation using DTNB and NADPH as substrate at 100 uM preincubated with enzyme for 15 mins followed by NADPH addition by absorbance based analysis; format: tissue-based
How it was run: (§3)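 TrxR activity was measured at 37 °C in 100 mM potassium phosphate pH 7.0 with 2 mg/mL DTNB and 0.01 mg/mL enzyme. Enzyme was preincubated for 15 min with compound or DMSO, then the reaction was started with 0.2 mg/mL NADPH. TNB formation was followed at 412 nm (ε 13.6 mM-1 cm-1). Assays were run in duplicate, with enzyme-free blanks subtracted.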

[12] = Antitumor activity against C57BL/6 mouse GL261 cells xenografted in C57BL/6 mouse assessed as reduction in tumor volume at 100 mg/kg, ip administered once daily for 10 days starting from 7 days post tumor cell inoculation and measured on day 17; format: functional; conditions: C57BL/6, GL261, ip, 240 h, time 10 day
How it was run: (§4)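 GL261 cells (5x10^4 in 2 µL DMEM) were injected into the right hemisphere of 60-day-old male and female C57BL/6 mice (17-25 g) under ketamine/xylazine. From day 7, mice received compound once daily for 10 days (n=9 per group), by gavage (200 µL) or ip (100 µL). Vehicle was 0.9% saline with 10% DMSO and 0.3% Tween-80. Tumor volume was taken as the summed segmented areas of three H&E coronal sections.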

[13] = Toxicity in C57BL/6 mouse xenografted with C57BL/6 mouse GL261 cells assessed as body weight at 100 mg/kg, ip administered once daily for 10 days starting from 7 days post tumor cell inoculation; format: organism-based; conditions: in vivo, 240 h, dose 100 mg/kg/day, time 10 day; how it was run: as §2
GL261 [14] = experiment: Antitumor activity against C57BL/6 mouse GL261 cells xenografted in C57BL/6 mouse assessed as reduction in tumor volume at 10 to 100 mg/kg, po administered via gavage once daily for 10 days starting from 7 days post tumor cell inoculation and measured on day 17; format: functional, organism-based; conditions: dose 10-100 mg/kg/day, time 10.0 day; how it was run: as §4
[15] = Hematological toxicity in C57BL/6 mouse xenografted with C57BL/6 mouse GL261 cells assessed as hematocrit level in blood at 100 mg/kg, po or ip administered once daily for 10 days starting from 7 days post tumor cell inoculation and measured on day 17 (reference value: 44.5 +/- 1.8%); format: organism-based; conditions: in vivo, 240 h, dose 100 mg/kg/day, time 10 day
C6 [16] = experiment: Antiproliferative activity against rat C6 cells assessed as cell growth inhibition measured after 72 hrs by SRB assay; format: functional, cell-based; conditions: C6, 72 h
[17] = Toxicity in C57BL/6 mouse xenografted with C57BL/6 mouse GL261 cells assessed as mortality at 100 mg/kg, ip administered once daily for 10 days starting from 7 days post tumor cell inoculation; format: organism-based; conditions: in vivo, 240 h, dose 100 mg/kg/day, time 10 day; how it was run: as §2
[18] = Selectivity index, ratio of CC50 for Wistar rat astrocytes to EC50 for rat C6 cells; how it was run: as §1
[19] = Toxicity in C57BL/6 mouse xenografted with C57BL/6 mouse GL261 cells at 100 mg/kg, po administered via gavage once daily for 10 days starting from 7 days post tumor cell inoculation; format: organism-based; conditions: in vivo, 240 h, dose 100 mg/kg/day, time 10 day; how it was run: as §2
[20] = Hepatotoxicity in C57BL/6 mouse xenografted with C57BL/6 mouse GL261 cells assessed as serum ALP level at 100 mg/kg, po or ip administered once daily for 10 days starting from 7 days post tumor cell inoculation and measured on day 17 (reference value: 19.1 +/- 8.9 U/L); format: toxicity, organism-based; conditions: in vivo, 240 h, dose 100 mg/kg/day, time 10 day
[21] = Toxicity in C57BL/6 mouse xenografted with C57BL/6 mouse GL261 cells at 100 mg/kg, ip administered once daily for 10 days starting from 7 days post tumor cell inoculation; format: organism-based; conditions: in vivo, 240 h, dose 100 mg/kg/day, time 10 day; how it was run: as §2
C6 [22] = experiment: Antiproliferative activity against rat C6 cells assessed as cell growth inhibition measured after 72 hrs in presence of 0.0001 to 0.001% Triton X-100 by SRB assay; format: functional, cell-based
How it was run: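 Rat C6 glioma cells were incubated for 72 h in medium with no detergent or with 0.0001% or 0.001% Triton X-100, as a check for aggregation-based cytotoxicity. Viability was read by SRB assay and an EC50 was derived from concentration-response curves. Mean ± SD of three independent assays.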

GL261 [23] = experiment: Antitumor activity against C57BL/6 mouse GL261 cells xenografted in C57BL/6 mouse assessed as reduction in tumor volume at 20 mg/kg, ip administered once daily for 10 days starting from 7 days post tumor cell inoculation and measured on day 17; format: functional, organism-based; conditions: dose 20.0 mg/kg/day, time 10.0 day
GL261 [24] = experiment: Antitumor activity against C57BL/6 mouse GL261 cells xenografted in C57BL/6 mouse assessed as reduction in tumor volume at 20 mg/kg, po administered via gavage once daily for 10 days starting from 7 days post tumor cell inoculation and measured on day 17; format: functional, organism-based; conditions: dose 20.0 mg/kg/day, time 10.0 day
Astrocyte = experiment: Cytotoxicity against Wistar rat astrocytes assessed as cell growth inhibition at 100 uM measured after 72 hrs by SRB assay; format: cell-based
[25] = (§5) Inhibition of TrxR in rat liver assessed as reduction in TNB formation using DTNB and NADPH as substrate preincubated with enzyme for 15 mins followed by NADPH addition by absorbance based analysis; format: tissue-based; how it was run: as §3
Rattus norvegicus [26] = species on record: Rattus norvegicus; experiment: as §5; format: tissue-based; how it was run: as §3

| Compound | Activity (C6 [1]) | Ratio CC50/EC50 [2] | Activity [3] | Activity [4] [U/L] | Activity [5] | Activity [6] [mg/dL] | Activity [7] | EC50 (U-251) [µM] | Ratio CC50/EC50 [8] | CC50 at 72 h [9] [µM] | EC50 (U-87 MG) [µM] | Activity [10] [mg/dL] | inhibition (Rattus norvegicus [11]) [%] | Activity [13] | Activity (GL261 [14]) | Activity [15] [%] | EC50 (C6 [16]) [µM] | Activity [17] | Ratio CC50/EC50 [18] | Activity [19] | further results |
| --- | --- | --- | --- | --- | --- | --- | --- | --- | --- | --- | --- | --- | --- | --- | --- | --- | --- | --- | --- | --- | --- |
| O=C(/C=C/c1ccc([N+](=O)[O-])o1)c1cccc(Br)c1 | inactive | 5.2 | 9.2 10^3 /uL | 9.9 | Non-Toxic | 109 | Non-Toxic | 5.8 | 6.1 | 35.6 | 6.8 | 0.5 | 78.7 | Non-Toxic | inactive | 45.3 | 1.4 | Non-Toxic | 25.4 | Non-Toxic | inhibition in vivo at 100 mg/kg/day [12]: 41.3%; Activity [20]: 20.6 U/L; Activity [21]: Non-Toxic; Activity (C6 [22]): Active |
| Cn1nnc2c(C(N)=O)ncn2c1=O [TEMOZOLOMIDE] | – | – | – | – | – | – | – | > 200 | – | – | > 200 | – | – | – | – | – | 60.5 | – | – | – | Activity (GL261 [23]): Active; Activity (GL261 [24]): inactive; Activity (Astrocyte): Non-Toxic |
| CCCCc1ccc(C(=O)/C=C/c2ccc([N+](=O)[O-])o2)cc1 | inactive | 7.1 | 9.5 10^3 /uL | 19.8 | Non-Toxic | 94 | Non-Toxic | 3.9 | 10.6 | 41.2 | 5.8 | 0.3 | 80.7 | Non-Toxic | inactive | 45.5 | 1.7 | Non-Toxic | 24.2 | Non-Toxic | IC50 [25]: 25 µM; inhibition (Rattus norvegicus [26]): Dose-dependent effect; Activity [20]: 22.2 U/L; Activity [21]: Non-Toxic; Activity (C6 [22]): Active |
| Cc1cccc(C(=O)/C=C/c2ccc([N+](=O)[O-])o2)c1 | inactive | 15.8 | 8.4 10^3 /uL | 6.2 | Non-Toxic | 108 | Non-Toxic | 2.3 | 22.7 | 52.2 | 3.3 | 0.4 | 95.2 | Non-Toxic | inactive | 46 | 2.1 | Non-Toxic | 24.8 | Non-Toxic | inhibition in vivo at 100 mg/kg/day [12]: 43.8%; IC50 [25]: 25 µM; inhibition (Rattus norvegicus [26]): Dose-dependent effect; Activity [20]: 20.3 U/L; Activity [21]: Non-Toxic; Activity (C6 [22]): Active |
